In ChEMBL document CHEMBL1123998, “Radioiodinated benzodiazepines: agents for mapping glial tumors” (J Med Chem, 1988):

How the values were obtained:
[1] = molecular target: GABA-A receptor; anion channel; test: Binding affinity for GABA-A benzodiazepine receptor of rat brain
Method in brief: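 Frozen rat brain (central receptor) and kidney (peripheral site) sections, 20 μm, were prewashed 3 × 5 min in 50 mM Tris pH 7.4 at 0 °C. They were incubated 90 min with 5 nM [³H]flunitrazepam plus graded competitor, with 1 μM PK 11195 defining nonspecific binding. Film autoradiography (10 days, ¹⁴C standards) was read by densitometry. Ki = IC50/(1+[L]/Kd), Kd 40 nM; N = 3.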

Rattus norvegicus [2] = organism: Rattus norvegicus; test: Radioligand binding in heart tissue after 30 min; assay type: functional
Method in brief: (§1)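 Male Sprague-Dawley rats (160–265 g) under light ether received 16–19 μCi ¹²⁵I-ligand in 0.20–0.25 mL 15:85 EtOH/PBS pH 6.0 via the femoral vein. They were decapitated at 5 min, 30 min, 2, 6 or 24 h, and tissues were weighed and gamma-counted. Results are % injected dose/g wet tissue, normalized to a 200-g rat; N = 5 per time point.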

[3] = molecular target: Translocator protein (Rattus norvegicus) (UniProt P16257); test: Reduced radioligand binding following 30 min intravenous 10 mg/kg PK11195 in adrenal gland; assay type: functional, organism-based; design: dose 10 mg/kg
Sequence of Translocator protein (Rattus norvegicus) (P16257 whole entry, looked up): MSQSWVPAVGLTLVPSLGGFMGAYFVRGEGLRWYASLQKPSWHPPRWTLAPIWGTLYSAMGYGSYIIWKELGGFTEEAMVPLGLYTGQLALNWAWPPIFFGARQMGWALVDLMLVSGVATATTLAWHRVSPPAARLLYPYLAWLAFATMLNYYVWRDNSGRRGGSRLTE

Rattus norvegicus [4] = organism: Rattus norvegicus; test: (§2) Radioligand binding in brain tissue after 24 hr r; assay type: functional; method in brief: as §1
Rattus norvegicus [5] = organism: Rattus norvegicus; test: Radioligand binding in adrenal tissue after 6 hr; assay type: functional; method in brief: as §1
Rattus norvegicus [6] = organism: Rattus norvegicus; test: Radioligand binding in adrenal tissue after 2 hr; assay type: functional; method in brief: as §1
Rattus norvegicus [7] = organism: Rattus norvegicus; test: Radioligand binding in thyroid tissue after 24 hr r; assay type: functional, Thyroid gland; method in brief: as §1
Rattus norvegicus [8] = organism: Rattus norvegicus; test: Radioligand binding in kidney tissue after 2 hr; assay type: functional; method in brief: as §1
Rattus norvegicus [9] = organism: Rattus norvegicus; test: Radioligand binding in kidney tissue after 30 min; assay type: functional; method in brief: as §1
Rattus norvegicus [10] = organism: Rattus norvegicus; test: Radioligand binding in brain tissue after 5 min; assay type: functional; method in brief: as §1
Rattus norvegicus [11] = organism: Rattus norvegicus; test: Radioligand binding in blood after 5 min; assay type: functional; method in brief: as §1
Rattus norvegicus [12] = organism: Rattus norvegicus; test: Radioligand binding in brain tissue after 30 min; assay type: functional; method in brief: as §1
Rattus norvegicus [13] = organism: Rattus norvegicus; test: Radioligand binding in thyroid tissue after 5 min; assay type: functional, Thyroid gland; method in brief: as §1
Rattus norvegicus [14] = organism: Rattus norvegicus; test: Radioligand binding in kidney tissue after 24 hr r; assay type: functional; method in brief: as §1
[15] = molecular target: Translocator protein (Rattus norvegicus) (UniProt P16257); test: Reduced radioligand binding following 30 min intravenous 10 mg/kg PK11195 in adrenal tissue; assay type: functional, organism-based; design: dose 10 mg/kg; conditions: at 10 mg/kg
Rattus norvegicus [16] = organism: Rattus norvegicus; test: Radioligand binding in thyroid tissue after 6 hr; assay type: functional, Thyroid gland; method in brief: as §1
Rattus norvegicus [17] = organism: Rattus norvegicus; test: Radioligand binding in heart tissue after 2 hr; assay type: functional; method in brief: as §1
Rattus norvegicus [18] = organism: Rattus norvegicus; test: Radioligand binding in adrenal gland after 30 min; assay type: functional; method in brief: as §1
Rattus norvegicus [19] = organism: Rattus norvegicus; test: Radioligand binding in adrenal gland after 5 min; assay type: functional; method in brief: as §1
Rattus norvegicus [20] = organism: Rattus norvegicus; test: Radioligand binding in thyroid tissue after 2 hr in rats given oral KI solution; assay type: functional, Thyroid gland
Rattus norvegicus [21] = organism: Rattus norvegicus; test: Radioligand binding in thyroid tissue after 2 hr; assay type: functional, Thyroid gland; method in brief: as §1
[22] = molecular target: Translocator protein (Rattus norvegicus) (UniProt P16257); test: Reduced radioligand binding following 30 min intravenous 10 mg/kg PK11195 in blood; assay type: functional, organism-based; design: dose 10 mg/kg
Rattus norvegicus [23] = organism: Rattus norvegicus; test: Radioligand binding in blood after 30 min; assay type: functional; method in brief: as §1
[24] = molecular target: Translocator protein (Rattus norvegicus) (UniProt P16257); test: Reduced radioligand binding following 30 min intravenous 10 mg/kg PK11195 in submaxillary gland; assay type: functional, organism-based; design: dose 10 mg/kg
Rattus norvegicus [25] = organism: Rattus norvegicus; test: Radioligand binding in thyroid tissue after 30 min; assay type: functional, Thyroid gland; method in brief: as §1
[26] = molecular target: Translocator protein (Rattus norvegicus) (UniProt P16257); test: Reduced radioligand binding following 30 min intravenous 10 mg/kg PK11195 in kidney tissue; assay type: functional, organism-based; design: dose 10 mg/kg
Rattus norvegicus [27] = organism: Rattus norvegicus; test: Radioligand binding in blood after 2 hr; assay type: functional; method in brief: as §1
Rattus norvegicus [28] = organism: Rattus norvegicus; test: Radioligand binding in heart tissue after 24 hr r; assay type: functional; method in brief: as §1
Rattus norvegicus [29] = organism: Rattus norvegicus; test: Radioligand binding in blood after 24 hr r; assay type: functional; method in brief: as §1
Rattus norvegicus [30] = organism: Rattus norvegicus; test: Radioligand binding in kidney tissue after 5 min; assay type: functional; method in brief: as §1
Rattus norvegicus [31] = organism: Rattus norvegicus; test: Radioligand binding in heart tissue after 6 hr; assay type: functional; method in brief: as §1
Rattus norvegicus [32] = organism: Rattus norvegicus; test: Radioligand binding in heart tissue after 5 min; assay type: functional; method in brief: as §1
Rattus norvegicus [33] = organism: Rattus norvegicus; test: Radioligand binding in brain tissue after 2 hr; assay type: functional; method in brief: as §1
[34] = molecular target: Translocator protein (Rattus norvegicus) (UniProt P16257); test: Reduced radioligand binding following 30 min intravenous 10 mg/kg PK11195 in heart tissue; assay type: functional, organism-based; design: dose 10 mg/kg
Rattus norvegicus [35] = organism: Rattus norvegicus; test: as §2; assay type: functional; method in brief: as §1; remark: listed apart in the source
[36] = molecular target: Translocator protein (Rattus norvegicus) (UniProt P16257); test: Reduced radioligand binding following 30 min intravenous 10 mg/kg PK11195 in lung tissue; assay type: functional, organism-based; design: dose 10 mg/kg
Translocator protein = Translocator protein (Rattus norvegicus, UniProt P16257); test: Binding affinity for peripheral benzodiazepine receptor of rat kidney
Sequence of Translocator protein (P16257 whole entry, looked up): as above

Rattus norvegicus [37] = organism: Rattus norvegicus; test: Radioligand binding in adrenal tissue after 24 hr r; assay type: functional; method in brief: as §1
Rattus norvegicus [38] = organism: Rattus norvegicus; test: Radioligand binding in blood after 6 hr; assay type: functional; method in brief: as §1
[39] = molecular target: Translocator protein (Rattus norvegicus) (UniProt P16257); test: Reduced radioligand binding following 30 min intravenous 10 mg/kg PK11195 in brain tissue; assay type: functional, organism-based; design: dose 10 mg/kg
Rattus norvegicus [40] = organism: Rattus norvegicus; test: Radioligand binding in kidney tissue after 6 hr; assay type: functional; method in brief: as §1

CN1C(=O)CN=C(c2ccc(Cl)cc2)c2cc(Cl)ccc21 [RO-54864]
Ki [1]: > 1000 nM

CN1C(=O)CN=C(c2ccc(I)cc2)c2cc(Cl)ccc21
Activity (Rattus norvegicus [2]): 1.13 | Distribution [3]: 1.74 | Ki [1]: > 1000 nM | Activity (Rattus norvegicus [4]): 0.01 | Activity (Rattus norvegicus [5]): 0.6 | Activity (Rattus norvegicus [6]): 2.38 | Activity (Rattus norvegicus [7]): 10.85 | Activity (Rattus norvegicus [8]): 0.51 | Activity (Rattus norvegicus [9]): 1.05 | Activity (Rattus norvegicus [10]): 1 | Activity (Rattus norvegicus [11]): 0.22 | Activity (Rattus norvegicus [12]): 0.6 | Activity (Rattus norvegicus [13]): 3.27 | Activity (Rattus norvegicus [14]): 0.03 | Change [15]: -75% | Activity (Rattus norvegicus [16]): 11.85 | Activity (Rattus norvegicus [17]): 0.5 | Activity (Rattus norvegicus [18]): 7.85 | Activity (Rattus norvegicus [19]): 7.1 | Activity (Rattus norvegicus [20]): 0.49 | Activity (Rattus norvegicus [21]): 4.26 | Distribution [22]: 0.16 | Activity (Rattus norvegicus [23]): 0.11 | Distribution [24]: 0.74 | Change ([24]; at 10 mg/kg): -49% | Activity (Rattus norvegicus [25]): 2.25 | Distribution [26]: 0.74 | Change ([26]; at 10 mg/kg): -35% | Activity (Rattus norvegicus [27]): 0.1 | Activity (Rattus norvegicus [28]): 0.02 | Activity (Rattus norvegicus [29]): 0.01 | Activity (Rattus norvegicus [30]): 1.78 | Activity (Rattus norvegicus [31]): 0.19 | Activity (Rattus norvegicus [32]): 2.18 | Activity (Rattus norvegicus [33]): 0.35 | Distribution [34]: 0.76 | Change ([34]; at 10 mg/kg): -34% | Activity (Rattus norvegicus [35]): 0.14 | Distribution [36]: 0.58 | Change ([36]; at 10 mg/kg): -46% | Ki (Translocator protein): 13.6 nM | Activity (Rattus norvegicus [37]): 0.05 | Activity (Rattus norvegicus [38]): 0.05 | Distribution [39]: 0.69 | Activity (Rattus norvegicus [40]): 0.21

CN1C(=O)CN=C(c2ccc(Cl)cc2)c2cc(I)ccc21
Activity (Rattus norvegicus [2]): 0.77 | Ki [1]: > 1000 nM | Activity (Rattus norvegicus [4]): 0.21 | Activity (Rattus norvegicus [5]): 1.3 | Activity (Rattus norvegicus [6]): 1.84 | Activity (Rattus norvegicus [7]): 17.2 | Activity (Rattus norvegicus [8]): 0.58 | Activity (Rattus norvegicus [9]): 0.74 | Activity (Rattus norvegicus [10]): 0.75 | Activity (Rattus norvegicus [11]): 0.2 | Activity (Rattus norvegicus [12]): 0.46 | Activity (Rattus norvegicus [13]): 1.5 | Activity (Rattus norvegicus [14]): 0.25 | Activity (Rattus norvegicus [16]): 17.28 | Activity (Rattus norvegicus [17]): 0.63 | Activity (Rattus norvegicus [18]): 3.63 | Activity (Rattus norvegicus [19]): 4.85 | Activity (Rattus norvegicus [21]): 5.57 | Activity (Rattus norvegicus [23]): 0.15 | Activity (Rattus norvegicus [25]): 4.42 | Activity (Rattus norvegicus [27]): 0.12 | Activity (Rattus norvegicus [28]): 0.25 | Activity (Rattus norvegicus [29]): 0.05 | Activity (Rattus norvegicus [30]): 1.1 | Activity (Rattus norvegicus [31]): 0.57 | Activity (Rattus norvegicus [32]): 1.15 | Activity (Rattus norvegicus [33]): 0.41 | Activity (Rattus norvegicus [35]): 0.46 | Ki (Translocator protein): 13.3 nM | Activity (Rattus norvegicus [37]): 0.42 | Activity (Rattus norvegicus [38]): 0.12 | Activity (Rattus norvegicus [40]): 0.59
